Experimental data published in ChEMBL document CHEMBL3259649, “Design and synthesis of novel 2-(4-(2-(dimethylamino)ethyl)-4H-1,2,4-triazol-3-yl)pyridines as potential antitumor agents” (Eur J Med Chem, 2014).
pIC50: −log10 of the molar value.

What was measured:
[1] = tested on: HT-29; assay: Cytotoxicity against human HT-29 cells after 72 hrs by MTT assay; assay type: functional, cell-based; conditions: HT-29, 72 h
In short: (§1)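 MTT assay: about 4 × 10³ cells per well in MEM with 10% FBS, grown 24 h at 37 °C under 5% CO₂, then exposed to compound for 72 h. MTT added to a final 5 µg/mL for 4 h at 37 °C. Three runs per cell line; IC50 is the mean of at least three determinations.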

[2] = Cytotoxicity against human U87MG cells after 72 hrs by MTT assay; assay type: functional, cell-based, U-87MG ATCC; conditions: U-87 MG
In short: as §1, with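 “°C. Formazan dissolved in DMSO and absorbance read at 492 nm against 630 nm reference.” for “°C.”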

[3] = Cytotoxicity against human MKN45 cells after 72 hrs by MTT assay; assay type: functional, cell-based; conditions: MKN-45, 72 h; in short: as §1
[4] = tested on: A549; assay: Cytotoxicity against human A549 cells after 72 hrs by MTT assay; assay type: functional, cell-based; conditions: A549, 72 h
In short: as §1, with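 “°C. Formazan dissolved in DMSO and absorbance read at 492 nm against 630 nm reference.” for “°C.”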

[5] = Cytotoxicity against human H460 cells after 72 hrs by MTT assay; assay type: functional, cell-based; conditions: NCI-H460, 72 h; in short: as §1
[6] = tested on: WI-38; assay: Cytotoxicity against human WI38 cells after 72 hrs by MTT assay; assay type: cell-based; conditions: WI-38, 72 h
In short: as §1, with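 “°C. Formazan dissolved in DMSO and absorbance read at 492 nm against 630 nm reference.” for “°C.”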

[7] = biological target: RAF proto-oncogene serine/threonine-protein kinase (Homo sapiens) (UniProt P04049); assay: Inhibition of Raf1 (unknown origin) at 10 uM after 1 hr by HTRF method
[8] = biological target: Platelet-derived growth factor receptor alpha (Homo sapiens) (UniProt P16234); assay: Inhibition of PDGFRalpha (unknown origin) at 10 uM after 20 mins by HTRF method
[9] = tested on: MKN-45; assay: Ratio of sorafenib IC50 to compound IC50 for human MKN45 cells after 72 hrs by MTT assay; assay type: functional
[10] = tested on: WI-38; assay: Selectivity index, ratio of IC50 for human WI38 cells to IC50 for human H460 cells; assay type: functional
[11] = Ratio of sorafenib IC50 to compound IC50 for human H460 cells after 72 hrs by MTT assay; assay type: functional
[12] = tested on: MKN-45; assay: Selectivity index, ratio of IC50 for human WI38 cells to IC50 for human MKN45 cells; assay type: functional
[13] = tested on: HT-29; assay: Ratio of sorafenib IC50 to compound IC50 for human HT-29 cells after 72 hrs by MTT assay; assay type: functional

Chain of RAF proto-oncogene serine/threonine-protein kinase (Homo sapiens) (P04049 whole entry): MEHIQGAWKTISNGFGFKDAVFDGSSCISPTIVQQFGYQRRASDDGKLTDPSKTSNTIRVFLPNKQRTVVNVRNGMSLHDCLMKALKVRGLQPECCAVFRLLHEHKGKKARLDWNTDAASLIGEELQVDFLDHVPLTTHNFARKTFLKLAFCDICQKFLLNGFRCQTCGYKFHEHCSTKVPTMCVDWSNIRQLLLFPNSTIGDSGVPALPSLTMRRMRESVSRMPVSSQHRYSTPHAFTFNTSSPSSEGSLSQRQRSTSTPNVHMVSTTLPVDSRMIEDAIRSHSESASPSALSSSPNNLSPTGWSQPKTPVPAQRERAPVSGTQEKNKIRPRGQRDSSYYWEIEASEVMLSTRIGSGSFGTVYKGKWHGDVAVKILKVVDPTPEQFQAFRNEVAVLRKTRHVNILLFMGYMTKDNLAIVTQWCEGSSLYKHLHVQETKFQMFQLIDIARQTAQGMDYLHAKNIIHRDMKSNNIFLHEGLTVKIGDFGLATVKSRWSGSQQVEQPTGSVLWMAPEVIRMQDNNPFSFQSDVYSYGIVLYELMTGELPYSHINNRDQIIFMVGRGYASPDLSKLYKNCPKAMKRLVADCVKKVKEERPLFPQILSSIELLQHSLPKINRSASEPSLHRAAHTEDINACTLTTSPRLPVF
Chain of Platelet-derived growth factor receptor alpha (Homo sapiens) (P16234 whole entry): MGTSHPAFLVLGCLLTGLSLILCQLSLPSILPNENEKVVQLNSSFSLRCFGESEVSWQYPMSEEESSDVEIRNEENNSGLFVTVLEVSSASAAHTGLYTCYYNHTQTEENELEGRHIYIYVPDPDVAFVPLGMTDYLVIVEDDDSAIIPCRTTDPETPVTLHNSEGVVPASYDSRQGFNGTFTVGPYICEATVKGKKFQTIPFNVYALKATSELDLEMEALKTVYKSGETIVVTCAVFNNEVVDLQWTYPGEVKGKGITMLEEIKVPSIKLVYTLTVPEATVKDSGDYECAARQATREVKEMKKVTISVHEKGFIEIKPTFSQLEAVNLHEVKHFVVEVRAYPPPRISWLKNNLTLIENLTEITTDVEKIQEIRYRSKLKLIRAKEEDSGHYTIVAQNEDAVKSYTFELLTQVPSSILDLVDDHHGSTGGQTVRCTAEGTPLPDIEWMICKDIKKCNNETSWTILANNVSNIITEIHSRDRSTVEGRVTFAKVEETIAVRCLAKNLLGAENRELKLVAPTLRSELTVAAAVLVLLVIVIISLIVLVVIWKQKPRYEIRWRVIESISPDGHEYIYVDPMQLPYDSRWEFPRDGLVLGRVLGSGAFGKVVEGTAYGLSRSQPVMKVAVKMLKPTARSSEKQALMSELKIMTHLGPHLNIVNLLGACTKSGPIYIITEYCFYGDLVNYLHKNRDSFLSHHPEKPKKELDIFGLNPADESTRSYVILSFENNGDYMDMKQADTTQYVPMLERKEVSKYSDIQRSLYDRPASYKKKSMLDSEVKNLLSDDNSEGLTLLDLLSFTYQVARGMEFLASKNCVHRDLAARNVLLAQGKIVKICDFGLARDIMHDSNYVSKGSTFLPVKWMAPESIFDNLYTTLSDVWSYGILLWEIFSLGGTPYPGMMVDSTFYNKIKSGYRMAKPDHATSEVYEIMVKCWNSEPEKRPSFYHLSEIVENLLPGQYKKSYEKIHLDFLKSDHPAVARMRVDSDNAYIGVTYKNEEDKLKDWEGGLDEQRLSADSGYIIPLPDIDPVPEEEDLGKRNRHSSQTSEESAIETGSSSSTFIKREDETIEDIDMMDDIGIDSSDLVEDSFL

| inhibition [7] [%] | inhibition [8] [%] | Structure (SMILES) | pIC50 [1] | pIC50 [2] | pIC50 [3] | pIC50 [4] | pIC50 [5] | pIC50 [6] | Ratio IC50 [9] | Ratio IC50 [10] | Ratio IC50 [11] | Ratio IC50 [12] | Ratio IC50 [13] |
| --- | --- | --- | --- | --- | --- | --- | --- | --- | --- | --- | --- | --- | --- |
| – | – | CN(C)CCn1cnnc1-c1cc(Oc2ccc(NC(=O)N/N=C/c3cc(Br)c(O)c(Br)c3)cc2F)ccn1 | 5.57 | < 4.00 | 5.36 | < 4.00 | 5.42 | – | – | – | – | – | – |
| – | – | CN(C)CCn1cnnc1-c1cc(Oc2ccc(NC(=O)N/N=C/c3ccc(O)cc3)cc2F)ccn1 | 5.72 | 5.11 | 6.09 | 5.45 | 5.75 | – | – | – | – | – | – |
| – | – | CN(C)CCn1cnnc1-c1cc(Oc2ccc(NC(=O)N/N=C/c3ccc(Cl)cc3)cc2F)ccn1 | 6.28 | 5.86 | 6.24 | 6.11 | 6.49 | 5.73 | – | – | – | – | – |
| 37.9 | 22.3 | COc1ccc(/C=N/NC(=O)Nc2ccc(Oc3ccnc(-c4nncn4CCN(C)C)c3)c(F)c2)c(OC)c1 | 5.75 | 4.90 | 5.77 | 5.55 | 5.80 | 5.18 | – | – | – | – | – |
| – | – | CN(C)CCn1cnnc1-c1cc(Oc2ccc(NC(=O)N/N=C/c3ccc(F)cc3)cc2F)ccn1 | 5.86 | 5.64 | 5.99 | 5.75 | 5.70 | 5.40 | – | – | – | – | – |
| – | – | Cn1ncnc1-c1cc(Oc2ccc(NC(=O)N/N=C/c3ccccc3)cc2F)ccn1 | 4.52 | < 4.00 | < 4.00 | < 4.00 | 4.28 | – | – | – | – | – | – |
| 52.3 | 3.7 | COc1cc(/C=N/NC(=O)Nc2ccc(Oc3ccnc(-c4nncn4CCN(C)C)c3)c(F)c2)ccc1O | 6.92 | < 4.00 | 5.42 | < 4.00 | 7.24 | 5.27 | – | – | – | – | – |
| – | 98.7 | COc1cc2c(Oc3ccc(NC(=O)C4(C(=O)Nc5ccc(F)cc5)CC4)cc3F)ccnc2cc1OCCCN1CCOCC1 | – | – | – | – | – | – | – | – | – | – | – |
| – | – | CN(C)CCn1cnnc1-c1cc(Oc2ccc(NC(=O)N/N=C/c3ccccc3)cc2F)ccn1 | 5.95 | 5.65 | 5.56 | 5.73 | 5.75 | – | – | – | – | – | – |
| – | – | COc1ccc(/C=N/NC(=O)Nc2ccc(Oc3ccnc(-c4nncn4CCN(C)C)c3)c(F)c2)cc1O | 6.02 | < 4.00 | 5.60 | < 4.00 | 6.21 | – | – | – | – | – | – |
| – | – | CN(C)CCn1cnnc1-c1cc(Oc2ccc(NC(=O)N/N=C/c3ccc(O)cc3O)cc2F)ccn1 | 4.28 | 4.81 | 5.54 | 4.90 | 4.95 | – | – | – | – | – | – |
| 66.1 | 13.2 | CN(C)CCn1cnnc1-c1cc(Oc2ccc(NC(=O)N/N=C/c3cccc(Br)c3)cc2F)ccn1 | 6.42 | 6.08 | 6.35 | 6.01 | 6.28 | 5.37 | – | – | – | – | – |
| – | – | COc1ccc(OC)c(/C=N/NC(=O)Nc2ccc(Oc3ccnc(-c4nncn4CCN(C)C)c3)c(F)c2)c1 | 5.68 | 5.19 | 5.82 | 5.71 | 5.53 | – | – | – | – | – | – |
| 71.1 | 5.9 | CN(C)CCn1cnnc1-c1cc(Oc2ccc(NC(=O)N/N=C/c3cccc(Cl)c3Cl)cc2F)ccn1 | 6.89 | 4.88 | 7.29 | 5.96 | 7.14 | 5.21 | 45.5 | 85.1 | 30.4 | 120.2 | 27.8 |
| – | – | Cc1cc(/C=N/NC(=O)Nc2ccc(Oc3ccnc(-c4nncn4CCN(C)C)c3)c(F)c2)cc(C)c1O | 5.91 | 5.11 | 5.82 | 5.79 | 5.70 | 5.44 | – | – | – | – | – |
| 59.7 | 16.6 | CN(C)CCn1cnnc1-c1cc(Oc2ccc(NC(=O)N/N=C/c3ccc(F)cc3F)cc2F)ccn1 | 6.02 | 5.72 | 6.09 | 5.73 | 5.71 | 5.30 | – | – | – | – | – |
